The nature of assay [1]: Ratio of IC50 of compound in presence of morphine on the electrically stimulated guinea pig ileal longitudinal muscle (GPI) to that of IC50 of control value. The format is functional. The gist of the method: (§1)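 Guinea pig ileal longitudinal muscle (GPI) strip. Each ligand at 5 nM was incubated with the tissue for 30 min before a morphine (μ-selective) concentration-response curve was run. The IC50 ratio is the morphine IC50 with antagonist divided by the control IC50 in the same preparation. Relative potency is the ratio relative to the monovalent reference ligand. Mean ± SE of three determinations.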

Assay [2] is filed under the species Cavia porcellus. Briefly: Compound was tested for its antagonistic activity with morphine on the electrically stimulated guinea pig ileal longitudinal muscle (GPI). It is filed as functional, Muscle tissue. The method, boiled down: as §1
Assay [3] is filed under the species Cavia porcellus. Briefly: Compound was tested for its antagonistic activity with ethylketazocine (EK) activity on the electrically stimulated guinea pig ileal longitudinal muscle (GPI). It is filed as functional, Muscle tissue. The gist of the method:
(§2)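 Guinea pig ileal longitudinal muscle (GPI) strip. Ligand at 5 nM was preincubated with the tissue for 30 min, then an ethylketazocine (κ-selective) concentration-response curve was run. The IC50 ratio is the EK IC50 with antagonist over the control EK IC50 in the same GPI preparation. Relative potency is expressed against the monovalent reference ligand. Mean ± SE, n = 3.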

Assay [4] can be described thus: Ratio of IC50 of compound in presence of ethylketazocine (EK) on the electrically stimulated guinea pig ileal longitudinal muscle (GPI) to that of IC50 of control value. The format is functional. The method, boiled down: as §2

With `O=C(/C=C/C(=O)NCC(=O)NCC(=O)NC1CCC2(O)C3Cc4ccc(O)c5c4C2(CCN3CC2CC2)C1O5)NCC(=O)NCC(=O)NC1CCC2(O)C3Cc4ccc(O)c5c4C2(CCN3CC2CC2)C1O5` (stereo not given), the Ratio in assay [1] came out at 100; in assay [4], 19.6. Moreover, the Relative potency came to 43 in the assay filed under Cavia porcellus [2] and 13.1 in the assay filed under Cavia porcellus [3].
For `O=C(/C=C/C(=O)NCC(=O)NC1CCC2(O)C3Cc4ccc(O)c5c4C2(CCN3CC2CC2)C1O5)NCC(=O)NC1CCC2(O)C3Cc4ccc(O)c5c4C2(CCN3CC2CC2)C1O5` (stereo not given), the Ratio in assay [1] turned out to be 8.2; in assay [4], 6.6. Also, the Relative potency in the assay filed under Cavia porcellus [2] came out at 3.6.
Regarding `O=C(/C=C/C(=O)NCC(=O)NCC(=O)NCC(=O)NCC(=O)NC1CCC2(O)C3Cc4ccc(O)c5c4C2(CCN3CC2CC2)C1O5)NCC(=O)NCC(=O)NCC(=O)NCC(=O)NC1CCC2(O)C3Cc4ccc(O)c5c4C2(CCN3CC2CC2)C1O5` (stereo not given), the Ratio in assay [1] came to 22.7; in assay [4] it was 3.3. In addition, the figures for the Relative potency in the assay listed under Cavia porcellus [2] and in the assay listed under Cavia porcellus [3] were 9.9 and 2.2, respectively.
The corresponding values for `O=C(/C=C/C(=O)NC1CCC2(O)C3Cc4ccc(O)c5c4C2(CCN3CC2CC2)C1O5)NC1CCC2(O)C3Cc4ccc(O)c5c4C2(CCN3CC2CC2)C1O5` (stereo not given) are 4.8, 3.4, 2.1 and 2.3.

Values taken from ChEMBL document CHEMBL1123365, “Synthesis and opioid antagonist potencies of naltrexamine bivalent ligands with conformationally restricted spacers” (1986).
